Laboratory results reported in ChEMBL document CHEMBL1777667, “Synthesis and antibacterial activity of some binaphthyl-supported macrocycles containing a cationic amino acid” (2011).
≈ marks a conversion by molar mass, not a printed value.

Tested on: Staphylococcus aureus
Assay: Antibacterial activity against Staphylococcus aureus ATCC 6538P by two fold dilution method
Format: functional
Outline: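 Compounds dissolved in 10% methanol/water as stock, diluted in water, then serially twofold-diluted in LB across eight wells in triplicate. Overnight (14 h) LB culture grown at 37 °C, diluted 1 in 1,000 and added to wells. Media-only, no-compound and vancomycin controls were run. Operator was blinded. MIC read by eye as the concentration next to the first well of obvious growth.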

[1] = Staphylococcus aureus, ATCC 6538P, read-out: MIC

MIC	MIC [1]	SMILES
62 µg/mL	–	COC(=O)[C@@H]1CC=CCc2cc3ccccc3c(c2OC)-c2c(OC)c(cc3ccccc23)CC(NC(C)=O)C(=O)N[C@H](CCCCN)C(=O)N1.Cl (mixture of isomers; 21)
–	> 250 µg/mL	COC(=O)[C@@H]1C/C=C/Cc2cc3ccccc3c(c2OC)-c2c(OC)c(cc3ccccc23)CC(NC(C)=O)C(=O)N[C@@H](C)C(=O)N[C@@H](CCCCN)C(=O)N1.Cl (mixture of isomers)
–	> 250 µg/mL	COC(=O)[C@@H]1C/C=C/Cc2cc3ccccc3c(c2OC)-c2c(OC)c(cc3ccccc23)CC(NC(C)=O)C(=O)N[C@H](CCCCNC(=O)OC(C)(C)C)C(=O)N1 (mixture of isomers)
16 µg/mL	–	COC(=O)[C@@H]1CC=CCc2cc3ccccc3c(c2OC)-c2c(OC)c(cc3ccccc23)CC(NC(C)=O)C(=O)N[C@H](CCCCN)C(=O)N1.Cl (mixture of isomers; 1)
–	62 µg/mL	COC(=O)[C@@H]1C/C=C/Cc2cc3ccccc3c(c2OC)-c2c(OC)c(cc3ccccc23)CC(NC(C)=O)C(=O)N[C@H](CCCNC(=N)N)C(=O)N1.Cl (mixture of isomers; 22)
62 µg/mL	–	COC(=O)[C@@H]1C/C=C/Cc2cc3ccccc3c(c2OC)-c2c(OC)c(cc3ccccc23)CC(NC(C)=O)C(=O)N[C@H](CCCNC(=N)N)C(=O)N1.Cl (mixture of isomers; 24)
–	> 250 µg/mL	COC(=O)[C@@H]1C/C=C/Cc2cc3ccccc3c(c2OC)-c2c(OC)c(cc3ccccc23)CC(NC(C)=O)C(=O)N[C@@H](CCCCNC(=O)OCC2c3ccccc3-c3ccccc32)C(=O)N1 (mixture of isomers)
–	31 µg/mL	COC(=O)[C@@H]1C/C=C/Cc2cc3ccccc3c(c2OC)-c2c(OC)c(cc3ccccc23)CC(NC(C)=O)C(=O)N[C@H](CCCNC(=N)NS(=O)(=O)c2c(C)c(C)c3c(c2C)CCC(C)(C)O3)C(=O)N1 (mixture of isomers)
–	4 µg/mL (≈ 5.33 µM)	C=CCc1cc2ccccc2c(-c2c(OC)c(CC(NC(C)=O)C(=O)N[C@H](CCCNC(=N)N)C(=O)N[C@@H](CC=C)C(=O)OC)cc3ccccc23)c1OC (some centres not stated)
31 µg/mL	–	COC(=O)[C@@H]1CC=CCc2cc3ccccc3c(c2OC)-c2c(OC)c(cc3ccccc23)CC(NC(C)=O)C(=O)N[C@H](CCCCN)C(=O)N1.Cl (mixture of isomers; 25)
–	4 µg/mL (≈ 5.33 µM)	C=CCc1cc2ccccc2c(-c2c(OC)c(CC(NC(C)=O)C(=O)N[C@@H](CCCNC(=N)N)C(=O)N[C@@H](CC=C)C(=O)OC)cc3ccccc23)c1OC (some centres not stated)
8 µg/mL	–	COC(=O)[C@@H]1CC=CCc2cc3ccccc3c(c2OC)-c2c(OC)c(cc3ccccc23)CC(NC(C)=O)C(=O)N[C@H](CCCCN)C(=O)N1.Cl (mixture of isomers; 26)
